Measured values reported in ChEMBL document CHEMBL1123564, “C-terminal deletions in agonistic and antagonistic analogues of vasopressin that improve their specificities for antidiuretic (V2) and vasopressor (V1) receptors” (J Med Chem, 1987).

Experiments:
Rattus norvegicus [1] = organism: Rattus norvegicus; assay: Compound was tested for antidiuretic activity in rats under ethanol anesthesia; format: functional, Urine
In short: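 Rats under ethanol anesthesia were given antidiuretic agonist assays against the USP posterior pituitary reference standard. Activity is expressed in units/mg.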

Rattus norvegicus [2] = organism: Rattus norvegicus; assay: Antivasopressor activity in phenoxybenzamine treated rats under urethane anesthesia was determined; Agonistic activity was observed; format: functional

Molecule `N=C(N)NCCC[C@H](NC(=O)[C@@H]1CCCN1C(=O)[C@@H]1CSSC[C@H](N)C(=O)N[C@@H](Cc2ccc(O)cc2)C(=O)N[C@@H](Cc2ccccc2)C(=O)N[C@@H](CCC(N)=O)C(=O)N[C@@H](CC(N)=O)C(=O)N1)C(=O)NCC(N)=O` [VASOPRESSIN] has an Antidiuretic activity (Rattus norvegicus [1]) of 330 U/mg and a vasopressor activity (Rattus norvegicus [2]) of 382 units/mg.
